Source: ChEMBL document CHEMBL3232740, “Differences in conformational dynamics between Plasmodium falciparum and human Hsp90 orthologues enable the structure-based discovery of pathogen-selective inhibitors” (J Med Chem, 2014)
The source made the active and inactive calls. The rule behind the calls is not given here.

Columns and labels:
Plasmodium falciparum = assay: Antiplasmodial activity against Plasmodium falciparum NF54 infected in human erythrocytes assessed as growth inhibition by [3H]hypoxanthine incorporation assay; format: functional, organism-based
L6 = assay: Cytotoxicity against rat L6 cells after 72 hrs by Alamar Blue assay; format: cell-based
[1] = Ratio of IC50 for rat L6 cells to IC50 for Plasmodium falciparum NF54
Summary of the method: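 Ratio of two IC50s. P. falciparum NF54 was grown in human erythrocytes (Trager–Jensen) for a 72 h assay window, with growth read as [3H]hypoxanthine incorporation. Cytotoxicity was measured in rat skeletal myoblast L6 cells.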

HSP90 = target: T1, HSP90 (Plasmodium falciparum 3D7, UniProt Q8IL32); assay: Binding affinity to N-terminal FLAG-tagged Plasmodium falciparum recombinant HSP90 (1 to 223) expressed in Escherichia coli BL21(DE3) by microscale thermophoresis assay
T1 sequence (Q8IL32 whole entry): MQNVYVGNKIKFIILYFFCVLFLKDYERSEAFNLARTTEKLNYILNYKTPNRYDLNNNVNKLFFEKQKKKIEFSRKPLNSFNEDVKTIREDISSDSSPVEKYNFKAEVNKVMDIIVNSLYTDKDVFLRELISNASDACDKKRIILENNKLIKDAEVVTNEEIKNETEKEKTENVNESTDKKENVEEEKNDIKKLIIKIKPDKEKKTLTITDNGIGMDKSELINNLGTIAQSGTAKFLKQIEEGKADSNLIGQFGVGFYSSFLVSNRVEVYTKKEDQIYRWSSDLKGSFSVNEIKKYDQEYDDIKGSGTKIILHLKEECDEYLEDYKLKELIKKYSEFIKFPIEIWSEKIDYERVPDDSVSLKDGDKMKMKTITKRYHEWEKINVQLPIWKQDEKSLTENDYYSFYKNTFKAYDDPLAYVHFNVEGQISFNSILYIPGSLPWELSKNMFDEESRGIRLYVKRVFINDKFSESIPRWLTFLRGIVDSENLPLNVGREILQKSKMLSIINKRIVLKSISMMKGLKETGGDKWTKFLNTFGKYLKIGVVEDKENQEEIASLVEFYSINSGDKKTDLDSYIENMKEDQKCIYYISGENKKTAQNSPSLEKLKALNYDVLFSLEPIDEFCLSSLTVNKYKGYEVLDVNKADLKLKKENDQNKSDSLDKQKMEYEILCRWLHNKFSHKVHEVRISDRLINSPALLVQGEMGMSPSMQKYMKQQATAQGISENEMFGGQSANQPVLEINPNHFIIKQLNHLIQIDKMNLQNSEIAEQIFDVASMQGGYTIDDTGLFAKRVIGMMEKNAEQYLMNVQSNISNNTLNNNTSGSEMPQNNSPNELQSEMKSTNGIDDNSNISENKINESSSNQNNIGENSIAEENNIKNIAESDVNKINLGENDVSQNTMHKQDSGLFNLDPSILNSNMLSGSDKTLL
Summary of the method: (§1)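 Recombinant Pf Hsp90 proteins were expressed in E. coli BL21 DE3 pLysS in LB, induced with 0.5 mM IPTG for 18 h at 20 °C. They were purified by His-affinity then size exclusion, keeping the 33 kDa fractions. Ligand was titrated in 1:1 dilutions against 100 nM protein with 5% DMSO. MST was run at 40% LED and 40% MST power.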

[2] = test system: Heat-shock protein (Plasmodium falciparum), Q25869 [K313Q]; assay: Inhibition of Plasmodium falciparum HSP90 K313Q mutant expressed in yeast assessed as growth inhibition of host at 100 uM after 72 hrs
[3] = Binding affinity to N-terminal FLAG-tagged Plasmodium falciparum recombinant HSP90 R98K mutant expressed in Escherichia coli BL21(DE3) by microscale thermophoresis assay; summary of the method: as §1
[4] = Inhibition of Plasmodium falciparum HSP90 ISG-LGA mutant expressed in yeast assessed as growth inhibition of host after 72 hrs
Summary of the method: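 Host was an isogenic S. cerevisiae strain derived from DP533 (Δhsc82 Δhsp82 pdr5), carrying Flag-tagged PfHsp90 ISG-LGA/K313Q from a low-copy plasmid as its only Hsp90. Cultures were diluted to OD600 0.1 in minimal medium with 2% DMSO. OD600 was read every 30 min for 72 h. Growth % was maximal growth-curve slope relative to solvent-only; IC50 from triplicate dose-response.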

[5] = Binding affinity to N-terminal FLAG-tagged Plasmodium falciparum recombinant HSP90 ISG-LGA mutant expressed in Escherichia coli BL21(DE3) by microscale thermophoresis assay; summary of the method: as §1

Sequence of Heat-shock protein (Plasmodium falciparum), Q25869 [K313Q] (Q25869 whole entry K313Q): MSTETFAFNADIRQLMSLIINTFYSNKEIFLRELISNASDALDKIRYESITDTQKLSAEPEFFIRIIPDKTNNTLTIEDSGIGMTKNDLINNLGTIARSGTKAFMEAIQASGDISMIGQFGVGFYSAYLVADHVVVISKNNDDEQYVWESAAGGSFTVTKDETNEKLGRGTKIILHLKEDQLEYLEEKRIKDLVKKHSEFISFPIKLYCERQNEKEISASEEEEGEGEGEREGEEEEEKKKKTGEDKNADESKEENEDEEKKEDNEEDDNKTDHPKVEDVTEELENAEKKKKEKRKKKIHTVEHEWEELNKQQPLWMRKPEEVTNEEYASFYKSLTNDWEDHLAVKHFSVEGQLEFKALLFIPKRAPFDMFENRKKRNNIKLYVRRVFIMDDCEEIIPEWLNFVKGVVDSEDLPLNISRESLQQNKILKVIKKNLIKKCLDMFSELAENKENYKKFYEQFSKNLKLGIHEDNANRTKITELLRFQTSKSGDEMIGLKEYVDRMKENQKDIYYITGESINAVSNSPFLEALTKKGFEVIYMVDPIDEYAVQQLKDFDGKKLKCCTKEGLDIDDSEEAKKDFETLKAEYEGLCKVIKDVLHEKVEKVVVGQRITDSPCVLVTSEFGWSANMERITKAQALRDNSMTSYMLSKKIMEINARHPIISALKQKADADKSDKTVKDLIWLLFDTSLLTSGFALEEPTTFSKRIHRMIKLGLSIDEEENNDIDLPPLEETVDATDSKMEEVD

Row | SMILES | IC50 (Plasmodium falciparum; Plasmodium falciparum, NF54) [µM] | IC50 (L6; Rattus norvegicus, L6, 72 h) [µM] | Ratio IC50 [1] | Kd (HSP90) [µM] | further results
1 | COCC(=O)Nc1c(C(=O)OC)n(CCC(C)C)c2ncc(NC3CCCCCCC3)cc12 | 5.02 | 56 | >10 | 25.4 | 
2 | COCC(=O)Nc1c(C(=O)OC)n(CCC(C)C)c2ncc(NC(C)C)cc12 | 13.8 | 56 | 4 | 175 | 
3 | COCCn1c(C(=O)OC)c(NC(=O)Cc2ccccc2)c2cc(NC3CCCCCCC3)cnc21 |  |  |  |  | inhibition [2]: Active
4 | COCC(=O)Nc1c(C(=O)OC)n(CCC(C)C)c2ncc(NC(C)CCC=C(C)C)cc12 (racemic) | 5.75 | 63 | >10 | 14.1 | Kd [3]: 16.5 µM; IC50 [4]: 61.2 µM
5 | COCC(=O)Nc1c(C(=O)OC)n(C)c2ncc(NC(C)CCC=C(C)C)cc12 (racemic) |  |  |  | 115 | 
6 | COC1=C2C[C@@H](C)C[C@H](OC)[C@H](O)[C@@H](C)/C=C(\C)[C@H](OC(N)=O)[C@@H](OC)/C=C\C=C(/C)C(=O)NC(=CC1=O)C2=O [GELDANAMYCIN] |  |  |  |  | IC50 (Plasmodium falciparum): 0.148 µM; Kd [5]: 0.103 µM; IC50 (L6; l6): 6 µM
